Compound activity (PubChem)
These entries were drawn from the full list.
Apaf-1 act: human Apaf-1 activation. O14727. Apaf-1 apoptosome caspase-3 activation, DEVD-Rh110 fluorescence; active compounds read low. activity change, negative = activation, % at 20 µM. 330,000 compounds, 0.31% hits. AID 489031;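 active = activity change at or below -40% at 20 µM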
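system = biochemical Apaf-1 apoptosome reconstitution | buffer or medium = 20 mM HEPES pH 7.5 with CHAPS, BSA | also added = dATP and cytochrome c as apoptosome triggers, (Z-DEVD)2-Rh110 substrate | incubation = 30 min compound preincubation and 50 min reaction, both room temperature | measured by = fluorescence, 540 nm emission, 480 nm excitation | read-out basis = Caspase-3 cleavage activity downstream of Apaf-1 activation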
Rh110 act interf: counter-screen for Apaf-1 activators: fluorescence interference. shares compounds with Apaf-1 act. Rh110 fluorescence interference, quenched caspase reaction, Ex480/Em540. fluorescence interference (activity change), % at 20 µM, hits read low. 980 tested, under 10 active;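 active = mean activity change at or below -40% when tested at 20 µM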
Apaf-1 act conf: Apaf-1 (human) activation, single-dose confirmed | AID 504617 | activity change, negative = activation, % at 20 µM | 980 compounds, 5% hits | reconstituted apoptosome caspase-3 activity, DEVD-Rh110 fluorescence; active compounds read low | shares compounds with Apaf-1 act;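 active = mean activity change at or below -40%, meaning activation of 40% or more, at 20 µM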
Apaf1 act interf: counter-screen for Apaf-1 activators: fluorescence interference, dose response; shares compounds with Apaf-1 act; fluorescence interference counterscreen, Apaf-1 activator assay; EC50, µM; 55 tested, under 10 active; AID 588592; call rule not given here
An asterisk follows results filed as active; . = no result given.

SMILES | Apaf-1 act | Rh110 act interf | Apaf-1 act conf | others
CCCCNc1c(-c2ccc(SC(C)CC)cc2)nc2cnccn12 (stereo not drawn) | 60 | . | .
CCOc1ccc(NC(=O)CN(C)S(=O)(=O)c2ccc(-c3ccc(=O)[nH]n3)s2)cc1 | -86* | 12 | 17
CCCc1cc(C(=O)Nc2sc(C(C)=O)c(C)c2C(=O)OCC)no1 | -192* | -7 | 8
C=CCn1c(NC(=O)c2ccc(Br)o2)c(S(=O)(=O)c2ccccc2)c2nc3ccccc3nc21 | 63 | . | .
Cc1ccc(-c2cc(C(=O)O)c3cc(Br)ccc3n2)s1 | 11 | . | .
C#CCOCCOCCOCCNc1nc(N2CCN(C(=O)CCCCCCCCCCNC(=O)Cn3cc(C[C@@H](C)O)nn3)CC2)nc(N2CCN(C(=O)CCCCCCCCCCNC(=O)[C@H](CCCCN)n3cc(C[C@@H](C)CC)nn3)CC2)n1 | 71 | . | .
CCOc1ccccc1NC(=O)CCS(=O)(=O)c1ccc(Br)cc1 | -220* | 12 | -128* | Apaf1 act interf=>100
CCc1ccc(OCCNc2cc(N3CCNC(C)C3)ccc2[N+](=O)[O-])cc1 (stereo not drawn) | 75 | . | .
COCCn1c(N)c(C#N)c2nc3ccccc3nc21 | 52 | . | .
COc1cccc(NC(=O)C(Sc2nnc(Nc3ccccc3C)s2)c2ccccc2)c1 (stereo not drawn) | -276* | 16 | 6
C=C(C)C(=O)Nc1cccc(C2=NOC3(C2)C[C@H](C(N)=O)N(C(=O)CC#N)C3)c1 (stereo partly drawn) | -166* | . | .
CC(OC(=O)c1nn(C)c(=O)c2ccccc12)C(=O)NC1CCCCC1C (stereo not drawn) | -50* | -3 | 10
Cc1cc(C(=O)Nc2ccccc2N2CCCCC2)no1 | -512* | 8 | 17
CCCN(CC(=O)Nc1ccccc1OC)C(=O)CSc1ccc(Br)cc1C | 57 | . | .
Cc1c(N=Cc2cccs2)c(=O)n(-c2ccccc2)n1C | -182* | 1 | 8
COc1cccc(NC(=S)Nc2cccc3ccccc23)c1 | 94 | . | .
COc1cccc2c(=O)c3cccc(N)c3[nH]c12 | 70 | . | .
COc1ccc(C2=NCN(c3ccc(C)cc3)C(=S)N2)cc1 | -555* | 9 | 17
Cc1nn(CCc2nn[nH]n2)c2nc(-c3ccc(C4CCCCC4)cc3)cc(C(F)(F)F)c12 | 60 | . | .
O=C(OCc1cc(Cl)ccc1OC(F)F)c1ccc([N+](=O)[O-])o1 | 66 | . | .
CN[C@H]1CC[C@@H](c2ccc(Cl)c(Cl)c2)c2ccccc21 | 50 | . | .
C=C(C)C(=O)Nc1cccc(C2=NOC3(C2)C[C@@H](C(N)=O)N(C(=O)c2ccc(Cl)cc2)C3)c1 (stereo partly drawn) | -204* | 12 | -127* | Apaf1 act interf=>100
COc1ccc(Cn2c(N)c(C#N)c3nc4ccccc4nc32)cc1OC | 86 | . | .
C[C@H](NC(=O)N1CCn2c1nc1ccccc12)C(=O)NC1CCCCC1 | -168* | 15 | 16
Nc1nc(SCC(=O)Nc2cc(-c3ccccc3)nn2-c2ccccc2)n[nH]1 | -41* | 8 | 5
SMILES | Apaf-1 act | Rh110 act interf | Apaf-1 act conf | others
CC(=O)[C@@]1(O)CCC2C3C=CC4=CC(=O)CC[C@]4(C)C3CC[C@@]21C (stereo partly drawn) | -287* | 9 | 11
COc1ccc(NC(=O)c2ccc(-c3ccc(-c4noc(C)n4)cc3C)cc2)cc1N1CCN(C)CC1 | 57 | . | .
COc1ccc(NC(=S)Nc2cccc3cnccc23)cc1 | 95 | . | .
O=C(/C=C/c1ccc(O)c(O)c1)O[C@@H]1C[C@](O)(C(=O)O)C[C@@H](O)[C@H]1O | -3 | . | .
COc1cc(/C=C/c2cc[n+](C)cc2)ccc1OCC(=O)Nc1ccc(Cl)c(Cl)c1 | 73 | . | .
c1ccc(-c2nc(C3CCCCC3)no2)cc1 | -154* | 3 | 0
COc1ccc(CCNC(=O)CSc2nnc(-c3ccco3)c(-c3ccco3)n2)cc1OC | 43 | . | .
O=C(NC1CC2CCCC(C1)N2S(=O)(=O)c1ccccc1)c1ccco1 (stereo not drawn) | 42 | . | .
O=C1C(c2ccccc2)=[N+]([O-])c2ccccc21 | 85 | . | .
COC(CNC(=S)Nc1ccc([N+](=O)[O-])cc1)OC | -58* | 8 | 3
CCN(CC)c1ccc(N=Cc2ccccc2[N+](=O)[O-])cc1 | 62 | . | .
Cc1[nH]n(-c2ccccc2)c(=O)c1C(C[N+](=O)[O-])c1ccc(F)cc1 (stereo not drawn) | 94 | . | .
C=C(C)C(=O)Nc1cccc(C2=NOC3(C2)C[C@H](C(N)=O)N(C(=O)c2ccccc2)C3)c1 (stereo partly drawn) | -64* | -7 | -59* | Apaf1 act interf=>100
CCC[C@@H](CN1CCC[C@H]1CN1C(N)=NC[C@H]1CC(C)C)N1C[C@@H]([C@H](C)CC)N(CCc2ccc(Cl)c(Cl)c2)C1=N | 64 | . | .
CCN1CCN(S(=O)(=O)c2ccc(Cl)c(C(=O)Nc3ccccc3N3CCCC3)c2)CC1 | -74* | 11 | 13
Oc1ccc(/C=N/Nc2cc(N3CCCC3)nc(N3CCCC3)n2)cc1O | 60 | . | .
C#CCOCCOCCOCCNc1nc(N2CCOCC2)nc(N2CCN(C(=O)CCCCCCCCCCNC(=O)[C@H](CO)n3cc(CCCCCN)nn3)CC2)n1 | 44 | . | .
O=C(Cn1cc2c(n1)CCCC2)NCCCN1CCCC1 | 41 | . | .
CCCCN1CC[C@H]2C=CC[C@@H](C(=O)N3CCOCC3)[C@H]2C1=O | -437* | . | .
Cc1ccc(C)c(S(=O)(=O)/N=C2\C=C(NS(=O)(=O)c3ccccc3)C(=O)c3ccccc32)c1 | 78 | . | . | Apaf1 act interf=>100
C#CCOCCOCCOCCNc1nc(N2CCN(C(=O)[C@H](CCCCN)n3cc([C@@H](N)CC(N)=O)nn3)CC2)nc(N2CCN(C(=O)[C@H](CCCCN)n3cc([C@@H](N)CC(N)=O)nn3)CC2)n1 | 55 | . | .
Cc1cccc(NC(=O)CCNS(=O)(=O)c2cccc3nonc23)c1 | -68* | -4 | 8
Cc1cc(C(=O)N/N=C/c2c(C)[nH]n(-c3ccccc3)c2=O)n[nH]1 | 77 | . | .
O=C(O)CCCN1C(=O)/C(=C/c2ccc(-c3nc4ccccc4s3)o2)SC1=S | -406* | 11 | -23
C#CCOCCOCCOCCNc1nc(N2CCN(C(=O)[C@H](CCCCN)n3cc(CN)nn3)CC2)nc(N2CCN(C(=O)[C@H](CCCCN)n3cc([C@@H](N)[C@H](C)CC)nn3)CC2)n1 | 40 | . | .
SMILES | Apaf-1 act | Rh110 act interf | Apaf-1 act conf | others
O=C(NC1CC1)C1=C[C@H](c2ccc(C(F)(F)F)cc2)C[C@H](OCCCCO)O1 | 50 | . | .
C1CCC(C(CC2CCCCN2)C2CCCCC2)CC1 (stereo not drawn) | 60 | . | .
CC(=O)Nc1ccc(S(=O)(=O)/N=C2\C(=O)c3ccccc3C([O-])=C2n2cc[n+](-c3ccccn3)c2)cc1 | 84 | . | .
COc1ccc(-n2c(N)c(C(=O)NCc3ccco3)c3nc4ccccc4nc32)c(OC)c1 | 65 | . | .
CC1=C(CC(=O)c2ccccc2)C(=O)c2ccccc2C1=O | 45 | . | .
CN(C)CCCN(C(=O)c1ccc(C(=O)c2ccccc2)cc1)c1nc2cc3c(cc2s1)OCO3 | 60 | . | .
Cc1ccc(NS(=O)(=O)c2ccc(NC(=O)C3CCCO3)cc2)cc1 (stereo not drawn) | -52* | 6 | 12
CC(=O)Nc1cc(OC(C)=O)c2nonc2c1OC(C)=O | 98 | . | .
CCOc1ccc2noc3c2c1C(=O)c1ccccc1-3 | 76 | . | . | Apaf1 act interf=14*
COc1ccc2nc3cccc(OC)c3nc2c1 | 97 | . | .
